Only a selection was taken, and hits are over-represented in it overall.
GSK3B inh: inhibitors of human GSK3beta kinase. P49841. GST-GSK3beta kinase, ADP-Glo luminescence, 60 min; hits give low values. activity score (negative = inhibition), % at 10 µM. 300,000 tested, 0.038% active. AID 2097;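 active = more than half of replicate wells score below -50%, meaning over 50% inhibition versus plate controls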;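 also: 0% = median DMSO wells and -100% = median GW8510 positive control wells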
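Test system: GST-fused GSK3beta enzyme, cell-free | Quantity: 1.6 ng GST-GSK3beta enzyme per well | Reagent: 25 µM ATP with peptide substrate | Schedule: 60 min enzyme reaction, room temperature | Signal: Luminescent ADP-Glo measurement of ADP formed | Read-out basis: Score relative to plate controls | Control set: DMSO and 20 µM GW8510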
CDK5 p35 inh: CDK5/p35 (human) kinase inhibition; Recombinant CDK5/p35, ADP-Glo luminescence, 60 min; inhibition, % at 10 µM; 330,000 tested, 0.01% active;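 active = highest replicate inhibition of at least 50% and at least 75% of replicates reaching 50%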;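 also: plate controls were DMSO neutral control for no effect and GW8510 at 10 µM for full effect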
DYRK1A inh: Dyrk1A (rat) kinase inhibition; inhibition, % at 12.5 µM; 310,000 tested, 0.43% active; Q63470; ADP-Glo luminescence, NFATc1 peptide; in the data active = inhibition above about 50%;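 also: plate controls were vehicle with enzyme for no effect and no enzyme for full effect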
GSK3A inh: inhibitors of human GSK-3 alpha kinase; P49840; ADP-Glo luminescence, 60 min; inhibition, % at 10 µM; 320,000 tested, 0.1% active;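 active = more than half of replicates show inhibition above 20%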;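 also: GST-tagged GSK-3 alpha with peptide substrate and 25 µM ATP; 0% = DMSO neutral wells and 100% = GW8510 positive control wells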
STK33 kinase inh: human STK33 kinase inhibition | Q9BYT3 | purified STK33, MBP phosphorylation, ADP-Glo luminescence | inhibition, % at 10 µM | 320,000 tested, 0.073% active;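 active = inhibition at or above 25%, using the most active replicate where run in duplicate; inactive = inhibition below 25%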
Target sequence (Q9BYT3 whole entry, looked up): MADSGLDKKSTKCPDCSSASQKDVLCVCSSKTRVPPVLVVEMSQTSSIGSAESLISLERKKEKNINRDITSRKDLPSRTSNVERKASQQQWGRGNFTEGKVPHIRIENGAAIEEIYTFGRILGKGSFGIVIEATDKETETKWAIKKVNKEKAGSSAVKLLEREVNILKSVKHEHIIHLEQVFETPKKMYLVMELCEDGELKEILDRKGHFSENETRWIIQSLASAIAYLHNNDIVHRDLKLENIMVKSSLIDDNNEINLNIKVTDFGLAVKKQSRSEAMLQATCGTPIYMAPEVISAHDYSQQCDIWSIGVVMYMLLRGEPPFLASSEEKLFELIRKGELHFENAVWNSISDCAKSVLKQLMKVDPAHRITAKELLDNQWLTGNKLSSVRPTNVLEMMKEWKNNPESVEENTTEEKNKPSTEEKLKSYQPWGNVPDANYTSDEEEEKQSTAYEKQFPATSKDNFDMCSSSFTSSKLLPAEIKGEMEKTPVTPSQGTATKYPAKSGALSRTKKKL
ADP-Glo artifact: counter-screen for Dyrk1A inhibitors: ADP-Glo luciferase artifacts. shares compounds with DYRK1A inh. ADP-Glo luciferase artifact assay, no Dyrk1A, luminescence. AC50, µM (titrated, usually from 12 µM), for the others: top-dose activity change, negative = inhibition. 1,300 tested, under 10 active. AID 588348;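 active = fitted half-maximal dose AC50 no more than ten times the top valid tested dose, with luminescence dropping as dose rises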
Starred values were filed as active, the others as inactive; . = no result given.

SMILES	GSK3B inh	CDK5 p35 inh	DYRK1A inh	GSK3A inh	STK33 kinase inh	ADP-Glo artifact
COc1cc(/C=C2\SC(=O)NC2=O)ccc1Oc1ccc([N+](=O)[O-])cc1[N+](=O)[O-]	-4	1	77*	2	-2	10%
COC(=O)[C@]1(C)N[C@H](c2ccc(-c3cccc(Cl)c3)cc2)[C@@H]2C(=O)N(C)C(=O)[C@@H]21	.	1	9	-2	0	.
COc1cc(C(C)=O)ccc1O	-3	-1	0	1	0	.
O=c1cc(-c2ccco2)oc2c1ccc1ccccc12	-1	0	59*	3	1	7%
COc1ccc(NC(=S)N(CCN2CCOCC2)Cc2cc3cc4c(cc3[nH]c2=O)OCCO4)cc1	-4	-1	-6	-3	-1	.
O=C(Nc1cccc(C(=O)N2CCCC2)c1)C1CCC1	.	1	-2	.	.	.
CCOC(=O)c1ccc(NC(=S)Nc2ccc(Br)cc2N)cc1	6	6	63*	-1	-1	8%
COc1ccc(C(=O)NC(=S)Nc2ccccc2F)cc1	3	-3	-2	-39	0	.
O=c1c(O)c(-c2cc(O)c(O)c(O)c2)oc2cc(O)cc(O)c12	.	15	90*	62*	37*	8%
Nc1cc2c([N+](=O)[O-])cccc2o1	-1	0	60*	-2	1	8%
CC(C)(C)c1ccc(/C=C2\CCn3c2nc2cc(C(=O)O)ccc2c3=O)cc1	4	1	0	-1	-1	.
Cc1cccc(NC(=O)C2NC(=O)CC2c2ccccc2)c1C (stereo unspecified)	1	0	59*	.	-1	2%
COc1cc2cnc(-c3ccccc3)c(-c3ccc([N+](=O)[O-])cc3)c2cc1OC	.	1	51*	-3	0	9%
O=C1C(C=NCc2ccncc2)=C(O)c2ccccc21	4	3	66*	2	1	10%
Oc1ccc(C2=Nn3c(nnc3-c3ccco3)SC2)cc1O	-23	-1	79*	.	3	14%
O=[N+]([O-])c1ccc(-c2nc3ccc([N+](=O)[O-])cc3[nH]2)cc1	2	-1	29	0	0	.
COc1ccc(CN(C)C(=O)C23CC4CC(CC(Cl)(C4)C2)C3)c(OC)c1OC	5	-1	-4	-2	0	.
COc1ccc(C(=O)Nc2nc3ccccc3[nH]2)cc1S(=O)(=O)N1CCOCC1	1	2	55*	-3	7	10%
COc1ccccc1C(=O)Nc1nc(-c2ccc3c(c2)OCCO3)cs1	0	0	24	-1	-1	.
C=CCN1C(=O)/C(=C/c2ccccc2)S/C1=N/c1nccs1	1	-1	58*	-1	0	7%
CCCCC(OC(=O)c1ccco1)C(=O)NCc1ccc(C)cc1 (stereo unspecified)	0	-1	0	-2	-1	.
CC(C)CC1NC(=O)N(CC(=O)N(C)C2CCCCC2)C1=O (stereo unspecified)	.	-1	-5	-3	-1	.
N#C/C(=C\N1CCOCC1)C(N)=O	-2	1	.	0	-1	.
Nc1cccnc1Oc1ccccc1F	-1	1	-1	-1	-2	.
Cc1nn(C)c(C(=O)NC(=S)Nc2ccccc2O)c1Cl	1	1	2	-1	-1	.
SMILES	GSK3B inh	CDK5 p35 inh	DYRK1A inh	GSK3A inh	STK33 kinase inh	ADP-Glo artifact
Cc1cccc(NC(=O)COC(=O)c2n[nH]c3ccccc23)c1C	.	1	0	-2	0	.
CC(=O)Nc1ccc(C(=O)N/C(=C/c2ccccc2)C(=O)N2CCCCC2)cc1	-4	0	-7	-1	-2	.
O=S1(=O)N=C(N(Cc2cccs2)c2ccc(O)cc2)c2ccccc21	-3	0	73*	0	1	7%
C[C@@H]1O[C@@H](OC[C@H]2O[C@@H](Oc3c(-c4ccc(O)c(O)c4)oc4cc(O)cc(O)c4c3=O)[C@H](O)[C@@H](O)[C@@H]2O)[C@H](O)[C@H](O)[C@H]1O	-32	0	77*	27	1	10%
NC(=O)N/N=C1\c2ccccc2-c2c(C(N)=O)cccc21	2	0	51*	5	8	10%
Cc1ccc(C(=O)N2CCN(c3ccc([N+](=O)[O-])cc3)CC2)o1	2	1	-4	1	0	.
O=C(Nc1ccc(F)cc1F)c1csc(-c2cccs2)n1	0	1	.	2	-1	.

Screening data: PubChem, Broad Institute
